Published values pooled from the literature.
Cell line: SK-BR-3
Effect on: cell growth or viability

COC1=C2C[C@@H](C)C[C@H](OC)[C@H](O)[C@@H](C)/C=C(\C)[C@H](OC(N)=O)[C@@H](OC)/C=C\C=C(/C)C(=O)NC(=CC1=O)C2=O
IC50 (SRB; 72 h): 0.05 µM

CC(=O)c1c(C)c2cnc(Nc3ccc(N4CCNCC4)cn3)nc2n(C2CCCC2)c1=O
GI50 (resazurin): 5 µM

Cc1cc(C)n(-c2nc(NN=Cc3c[nH]c4ccccc34)nc(Nc3ccc(Br)cc3)n2)n1
IC50 (SRB; 72 h): 6 µM

COc1cc(OC)c(/C=C/S(=O)(=O)Nc2ccc(OC)c(N)c2)c(OC)c1
IC50 (trypan blue; 96 h): 0.004 µM

COc1cc(Nc2nccc(-c3cnn4nc(OC)ccc34)n2)cc(C(F)(F)F)c1
IC50 (ATP luminescence): 0.34 µM

NNc1nc(Nc2ccccc2)nc(Nc2ccc(Br)cc2)n1
IC50 (SRB; 72 h): > 30 µM

COc1cccc2c1C(=O)c1c(O)c3c(c(O)c1C2=O)C[C@@](O)(C(=O)CO)C[C@@H]3O[C@H]1C[C@H](N)[C@H](O)[C@H](C)O1
IC50 (MTT; 72 h): 1.65 µM

CN1CCN(c2ccc(Nc3ncc4cc(C#N)c(=O)n(C5CCCC5)c4n3)cc2)CC1
GI50 (resazurin; 96 h): 0.6 µM

CC(C)C[C@H](NC(=O)[C@H](Cc1ccccc1)NC(=O)c1cnccn1)B(O)O
IC50 (ATP luminescence): 0.0088 µM

CC(=O)O[C@H]1C(=O)[C@@]2(C)[C@H]([C@H](OC(=O)c3ccccc3)[C@]3(O)C[C@H](OC(=O)[C@H](O)[C@@H](NC(=O)c4ccccc4)c4ccccc4)C(C)=C1C3(C)C)[C@]1(OC(C)=O)CO[C@@H]1C[C@@H]2O
IC50 (MTT; 72 h): 0.005 µM
